Wee1 degr inh – Wee1 degradation inhibitors, primary screen, cell-based, HeLa, Wee1K328M-luciferase, luminescence | Wee1-like protein kinase (Homo sapiens), P30291 | HeLa Luc-Wee1K328M stability; 100% = proteasome inhibitor MG132 effect | 220,000 compounds, 1.2% hits | AID 1321, 2008 | reporter increase, % at 5 µM;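 active = activation above the mean of all tested compounds plus 3 SD, set per screening run, cut at about 8.8% in these data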;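 also: cells exposed to compound for 20 h before luminescence read; 0% = DMSO alone and 100% = MG132 at 30 µM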
Target sequence (P30291 whole entry K328M): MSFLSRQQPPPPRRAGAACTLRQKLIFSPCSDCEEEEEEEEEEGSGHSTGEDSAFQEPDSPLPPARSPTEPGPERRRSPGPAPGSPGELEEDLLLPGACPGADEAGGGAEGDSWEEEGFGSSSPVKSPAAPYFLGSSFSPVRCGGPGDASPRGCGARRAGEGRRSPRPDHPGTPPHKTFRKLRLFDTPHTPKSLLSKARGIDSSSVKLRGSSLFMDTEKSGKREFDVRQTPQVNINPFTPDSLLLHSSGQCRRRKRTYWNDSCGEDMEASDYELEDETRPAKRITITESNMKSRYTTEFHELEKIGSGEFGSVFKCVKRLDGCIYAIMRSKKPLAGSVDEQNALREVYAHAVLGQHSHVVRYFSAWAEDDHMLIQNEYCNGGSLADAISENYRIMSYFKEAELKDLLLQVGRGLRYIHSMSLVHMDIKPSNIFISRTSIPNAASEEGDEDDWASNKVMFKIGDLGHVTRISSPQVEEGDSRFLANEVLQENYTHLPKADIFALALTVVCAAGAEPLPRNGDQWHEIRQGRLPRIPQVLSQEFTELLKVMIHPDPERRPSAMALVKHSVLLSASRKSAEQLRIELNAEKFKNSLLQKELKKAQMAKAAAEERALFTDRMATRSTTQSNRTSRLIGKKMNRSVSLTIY
MT stabilize HCS – microtubule stabilizers in HeLa cells, primary screen, imaging, high-content imaging. HeLa tubulin immunostaining HCS, 24 h; share of cells brighter than vehicle mean+2SD. % tubulin-high responders, % at 10 µM. 200,000 compounds, 0.83% hits;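 active = plate Z-score above 3 for both tubulin-high and condensed-nucleus cell shares, with cell loss under 80%, at 10 µM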;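 also: anti alpha tubulin signal scored within the nucleus-defined area of each cell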
Insulin prom up – insulin promoter activators in MIN6 cells, imaging, high-content screening, mouse beta cells. MIN6 insulin promoter-GFP reporter; stronger effect = higher value. z-score at 5 µM. 190,000 compounds, 0.3% hits;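 active = z-score above 3 at 5 µM with at least 500 cells counted in the well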
bCat nuc transl – modulators of beta-catenin nuclear translocation, primary screen, imaging, HeLa cells, immunofluorescence, high-content; AID 1665, 2009; 190,000 compounds, 0.3% hits; nuclear translocation activity, % at 5 µM;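 active = nuclear translocation activity above 50% at 5 µM, with a well cell count of 50 or more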;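 also: per-cell ratio of nuclear to cytoplasmic median beta-catenin stain intensity; plate controls were DMSO negative control for no effect and GSK-3 inhibitor IX positive control for full effect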
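Technique: fluorescence imaging of beta-catenin antibody stain plus DAPI / Material: human HeLa cell line / Incubation: compound treatment 24 h, 37°C, 5% CO2 / Read-out basis: % activation of per-cell nuclear versus cytoplasmic median beta-catenin signal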
Autophagy HCS – autophagy modulators in MEF cells, primary screen, imaging, high-content, MEF GFP-LC3; MEF GFP-LC3 puncta imaging; test concentration mostly 10 µM; calls only at 10 µM (by protocol); 190,000 compounds, 0.98% hits;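 active = percentage of spot-positive cells more than 3 SD above its plate mean, without a fluorescence outlier flag or 80% toxicity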;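 also: spot-positive cell cutoff set from DMSO-treated cells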
* hit, by the source's call; i = inactive; ? = inconclusive; / = no result shown; + = active, no number. This is a sample that favours compounds with a hit; in the whole collection about 2.9% have one here.

SMILES	Wee1 degr inh	MT stabilize HCS	Insulin prom up	bCat nuc transl	Autophagy HCS
C=CC[n+]1ccc(/C=C2\C=Cc3cc(C)ccc3N2CC)c2ccccc21	-4	12	/	0	i
Nc1nc(C(F)(F)F)c(Br)c(=O)n1N	-1	2	0.04	1	i
CCOC(=O)Cn1c2ccc(F)cc2c2nc(C)sc21	-1	2	3.7*	-2	i
N#CCC(=O)Nc1ccc(C(=O)NCC(c2ccco2)N2CCCCC2)cc1 (stereo not given)	1	2	0.21	0	i
COc1ccc([N+](=O)[O-])cc1NC(=O)c1ccc(N(Cc2ccccc2Cl)S(C)(=O)=O)cc1	2	4	0.35	0	i
COc1ccc(NC(=O)OCCn2c([N+](=O)[O-])cnc2C)cc1	-2	3	0.01	-1	i
O=S(=O)(c1cnc[nH]1)N1CCN(c2ccccc2)CC1	0	6	-0.59	-6	i
O=C(c1ccc(C(F)(F)F)cc1)C1CCCN(C(=O)CN2C(=O)CSC2=O)C1 (stereo not given)	9.8*	3	0.31	1	i
CCN(CC)c1ccc2cc(-c3nc4ccccc4n3C)c(=O)oc2c1	-1	29*	1.7	66*	i
CC(C)COc1ccc(C(=O)Nc2ccc([N+](=O)[O-])cc2)cc1	-4	5	-1.2	0	i
C/C(CC(=O)Nc1ccc2c(c1)OCO2)=N\NC(=O)c1ccc(N)cc1	9.6*	/	0.08	1	/
CN1CCN(S(=O)(=O)c2cccs2)CC1	-2	1	1	1	i
Cc1ccc(NC(=S)N(CCN2CCCCC2)Cc2ccco2)cc1Cl	1	5	0.05	0	i
COc1ccccc1N1CCN(CC(=O)Nc2c(C)n(C)n(-c3ccccc3)c2=O)CC1	0	2	0.69	2	i
Cc1ccc(S(=O)(=O)N2CCN(C(=O)Cc3ccccc3)CC2)cc1	-1	1	0.62	/	i
Fc1ccc(CNc2ncnc3c2cnn3-c2ccccc2)cc1	1	2	-0.03	-2	+
C=CCNc1nc(-c2ccccc2)c(C(=O)OCC)cc1C#N	1	33*	-0.75	1	i
CC(C)Sc1nc2c(cnn2-c2ccccc2)c(=O)[nH]1	-1	2	-0.6	-1	i
C=CCOCCN(CC)CC	0	/	0.16	2	/
CCCn1c(NCCO)nc2ccccc21	-1	3	-0.81	1	i
CCOc1ccc(-c2cc(CCCC(=O)Nc3cccc(OC)c3)no2)cc1	-2	23*	/	100*	i
CCc1nnc(NC(=O)CCc2ccc(C)o2)s1	-1	2	-0.27	/	i
C=CCN1C(=O)C2(NNc3ccccc3O2)c2ccccc21 (stereo not given)	2	2	0.54	/	+
Cn1c(-c2c(N)n(CCCc3ccccc3)c3nc4ccccc4nc23)nc2ccccc21	1	4	0.57	-2	+
COc1cc(OC)cc(C(=O)N[C@H](C(=O)Nc2ccc3c(c2)OCO3)C(C)C)c1	5	3	-0.15	0	i
SMILES	Wee1 degr inh	MT stabilize HCS	Insulin prom up	bCat nuc transl	Autophagy HCS
c1ccc2c(SCc3cn4ccccc4n3)nncc2c1	-2	5	-0.12	5	i
Clc1ccc(CN=C2Nc3ccccc3CS2)cc1	8.8*	1	-1	0	i
Oc1ccc(O)c(Cc2nc3ccccc3s2)c1	5	13*	-0.03	0	i
C/C(=C\C(=O)c1ccccc1)Nc1ccc(N2CCOCC2)cc1	4	3	-0.23	/	i
Cc1cc(C)cc(N=Cc2[nH]c3ccc(Br)c(Cl)c3c2O)c1	1	31*	/	-1	?
COc1cc(OC)cc(C(=O)NC(=S)Nc2ccc(NC(=O)c3ccco3)cc2)c1	2	2	-0.07	-4	i
Cc1ccc(C(=O)OCCN(C)Cc2ccccc2)cc1	9.2*	3	0.27	-4	i
COc1cccc(C(c2nnnn2Cc2ccccc2)N2CCN(C3CCCC3)CC2)c1OC (stereo not given)	3	3	-1.6	-1	+
COc1ccc(OC)c(NC(=O)CN(c2ccc(C)cc2)S(=O)(=O)c2c(C)noc2C)c1	0	2	-0.36	-4	i
CCOc1ccc(-n2cc(C(=O)Nc3ccc(Cl)cn3)c3cc(OC)c(OC)cc3c2=O)cc1	0	0	-1	/	+
Cc1cnc(NC(=O)c2cc3ccccc3o2)s1	2	4	-1.5	0	i
CCC(C)n1c(=S)[nH]c2c(sc3ccc([N+](=O)[O-])cc32)c1=O (stereo not given)	2	4	-0.21	-6	i
O=c1[nH]c(CN2CCN(c3ccc(O)cc3)CC2)nc2scc(-c3ccc(Cl)cc3)c12	3	21*	/	7	i
O=C(CCCc1ccccc1)Nc1cccc2c1CCCC2	11*	1	0.82	1	i
Cc1ccc(S(=O)(=O)Nc2cc(-c3ccccc3)nn2C)cc1Cl	0	/	0.59	-1	/
CC1(C)N([O-])C(c2ccccc2)=C[N+](=O)C1(C)C	9.3*	2	/	/	i
CCOC(=O)CCSc1nc(C)cc(C(F)(F)F)c1C#N	2	4	2.3	0	+
Cc1nc2cc(C(=O)N3c4ccccc4CC3C)ccc2s1 (stereo not given)	-2	26*	0.06	47	i
Cc1[nH]c(C)c2c(=O)n(-c3ccccc3)ncc12	14*	5	-0.56	/	i
CCCNc1nc(-c2ccccc2)c(C(=O)OCC)cc1C#N	6	27*	-1.4	20	i
COc1ccc(NS(=O)(=O)c2cc(NC(=O)c3ccc(C)s3)ccc2N2CCOCC2)cc1	-2	/	-1.6	1	/
CCOC(=O)c1ccccc1NC(=S)N1CCC(C)CC1	-2	3	-0.39	-2	i
Cc1ccccc1CN(C)CC(=O)NC(C)CCc1ccccc1 (stereo not given)	-1	2	0.11	-4	+
Cc1ccc(-n2c(-c3ccncc3)n[nH]c2=S)c(C)c1	-1	3	-0.31	-5	i
Cc1c([N+](=O)[O-])c([N+](=O)[O-])nn1CC(=O)N1CCCCC1	-2	4	-0.18	1	i

High-throughput results (PubChem BioAssay)
